Compound activity (PubChem)
Hits are enriched below; roughly 4.8% of the tested compounds scored in any of these assays.
UCH37 inh: human UCH37 deubiquitinating enzyme inhibition; purified proteasome/UCH37, Ub-AMC cleavage fluorescence; AID 588478; inhibition, % (test concentration not listed); 330,000 tested, 0.33% active;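 active = mean inhibition over replicate wells above about 20%, limit read from the data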;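 note: 0% = compound-free wells with enzyme and 100% = wells lacking proteasome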
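Signal – fluorescence, ex 355 nm, em 460 nm · System – Proteasome-bound UCH37 · Input – 0.15 nM proteasome as dispensed · Timing – 30 min preincubation with enzyme, 25 min cleavage at room temperature · Read-out basis – percent inhibition of cleavage signal versus uninhibited and no-proteasome wells · Medium – Tris-HCl pH 7.4 with ATP-MgCl2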
PAFAH1B3 FP inh: PAFAH1B3 (human) inhibition; Q15102; recombinant PAFAH1B3, FP-rhodamine probe, fluorescence polarization; inhibition, % at 3.39 µM; 340,000 tested, 0.28% active;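 active = inhibition above the screen-wide average of all tested compounds plus 3 SD, cut at about 25% in these data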;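 note: 0% = enzyme with DMSO only and 100% = wells lacking PAFAH1B3 protein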
PAFAH1B2 inh: blocks human PAF acetylhydrolase 1b catalytic subunit 2. AID 492953. recombinant PAFAH1B2, FP-rhodamine activity probe, fluorescence polarization. 340,000 tested, 1.2% active. inhibition, % at 3.39 µM. P68402;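 active = inhibition above the mean of all tested compounds plus 3 SD, cut at about 24% in these data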;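 note: 0% = enzyme with DMSO and 100% = wells lacking PAFAH1B2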
pPAFAH FP inh: inhibitors of human plasma PAF acetylhydrolase (pPAFAH); recombinant pPAFAH, FP-rhodamine probe fluorescence polarization; 330,000 tested, 1.5% active; Q13093; inhibition, % at 3.39 µM;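 active = inhibition above the mean inhibition across the screen plus 3 SD, cut at about 25% in these data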;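 note: inhibitors block binding of the rhodamine activity-based probe so polarization drops; 0% = enzyme with DMSO and 100% = wells lacking pPAFAH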
Target sequence (Q13093 whole entry, looked up): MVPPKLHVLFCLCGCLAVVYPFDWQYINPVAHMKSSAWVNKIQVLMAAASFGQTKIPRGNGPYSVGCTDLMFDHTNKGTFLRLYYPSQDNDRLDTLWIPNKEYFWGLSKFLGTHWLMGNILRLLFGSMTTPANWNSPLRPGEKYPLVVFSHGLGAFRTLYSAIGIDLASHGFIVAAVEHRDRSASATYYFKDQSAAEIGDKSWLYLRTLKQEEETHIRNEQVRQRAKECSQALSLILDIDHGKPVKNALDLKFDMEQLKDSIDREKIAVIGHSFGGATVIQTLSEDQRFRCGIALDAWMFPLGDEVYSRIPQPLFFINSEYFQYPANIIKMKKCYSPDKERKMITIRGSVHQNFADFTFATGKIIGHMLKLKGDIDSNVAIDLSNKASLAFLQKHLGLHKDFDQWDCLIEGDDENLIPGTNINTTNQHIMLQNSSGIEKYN
PAFAH2 FP inh: inhibitors of human PAFAH2; Q99487; recombinant PAFAH2, FP-rhodamine activity probe, fluorescence polarization; inhibition, % at 3.39 µM; 340,000 tested, 0.99% active;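 active = inhibition above the mean over all tested compounds plus 3 SD, cut at about 30% in these data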;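 note: inhibitors block probe labeling of enzyme so polarization drops; 0% = enzyme with DMSO and 100% = wells lacking PAFAH2 protein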
NR3A LBD binder: modulators (binders) of human NR3A ligand-binding domain | 340,000 tested, 2.5% active | Tm shift relative to glycine control, % at 25 µM | NR3A LBD differential scanning fluorimetry, Tm shift; 0% = protein alone, 100% = glycine-bound protein;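 active = melting temperature shift of at least 10% of the positive control shift, at one fixed dose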
pPAFAH FP conf: pPAFAH (human) inhibition, confirmed; AID 463230; 2,300 tested, 72% active; recombinant pPAFAH, FP-Rh probe fluorescence polarization; inhibition, % at 3.39 µM; shares compounds with pPAFAH FP inh;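 active = mean inhibition of the triplicate above the hit cutoff set for the earlier primary screen, cut at about 25% in these data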;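 note: 0% = enzyme with DMSO and 100% = wells lacking pPAFAH enzyme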
Active calls of the source: *; nt = not tested or not shown.

SMILES	UCH37 inh	PAFAH1B3 FP inh	PAFAH1B2 inh	pPAFAH FP inh	PAFAH2 FP inh	NR3A LBD binder	pPAFAH FP conf
CC(C)(C)OC(=O)C[C@@H]1C/C=C\C[C@@H](CC(=O)N[C@H](CO)Cc2ccccc2)C(=O)NC[C@H](c2ccccc2)OC1=O	3	3	4	-1	1	1	nt
CC(CCc1oc2ccc(Cl)cc2c1-c1ccc(C)o1)=NO	1	nt	nt	nt	nt	nt	nt
COc1cccc(C(=O)COc2ccc3c(C)cc(=O)oc3c2)c1	-3	10	2	nt	1	0	nt
O=C(Oc1ccccc1-c1csnn1)c1cccs1	0	-6	1	1	5	-2	nt
CS(=O)(=O)c1ccc(C(=O)Nc2ccc(N3CCCC3)cc2)c(Cl)c1	2	1	9	3	-4	1	nt
COc1ccccc1-n1c(SCC(=O)Nc2cccc3ccccc23)nc(O)cc1=O	0	1	0	38*	-1	-1	0
CC(C)C(=O)NC(c1cccs1)c1cc([N+](=O)[O-])c2cccnc2c1O (centres undefined)	13	6	-5	84*	-4	-4	79*
COc1cc2[nH]c3c(N4CCN(c5ccc(Cl)cc5)CC4)ncnc3c2cc1OC	-38	38*	12	62*	1	9	54*
CCOc1ccc(NC(=S)NC(=O)/C=C/c2ccc(C)cc2)c([N+](=O)[O-])c1	11	-21	-2	38*	-9	1	-2
CCOC(=O)CSc1nnc(-c2ccccc2NC(=O)c2ccccc2)o1	-1	-3	1	3	-23	8	nt
Cc1cc(C)nc(SCC(=O)NN=Cc2cccn2-c2ccc(O)cc2)n1	2	nt	nt	nt	nt	nt	nt
Brc1cccc(C=Nn2cnnc2)c1	3	nt	nt	nt	nt	nt	nt
CC(CCC(C)C)=NNC(=S)NCc1ccccc1	0	nt	nt	nt	nt	nt	nt
CCN(CC)S(=O)(=O)c1ccc(Cl)c(NC(=O)COC(=O)/C=C/c2ccc(O)c(OC)c2)c1	-1	0	-3	37*	75*	-6	13
Cc1ccc(S(=O)(=O)Nc2cc(Cl)c(O)c3ncccc23)cc1	nt	19	8	46*	5	-4	37*
Cc1ccc(NC(=O)CSC2=C(C#N)C(c3ccco3)CC(=O)N2)cc1 (centres undefined)	1	8	-5	0	5	-1	nt
N#Cc1c(N=Cc2ccco2)sc2c1CCC2	2	nt	nt	nt	nt	nt	nt
CCOCCn1c(=O)c2c(nc3n2CCCN3Cc2ccccc2)n(C)c1=O	1	1	2	42*	1	-1	3
Cc1cc(C)cc(C(=O)NCC(=O)OCc2c(C)noc2C)c1	-21	1	7	37*	6	1	5
CC(N=Cc1cccc(O)c1O)c1ccccc1 (centres undefined)	4	24	17	66*	26	-3	17
O=C(CN1CCN(S(=O)(=O)c2ccc(Br)cc2)CC1)NN=Cc1ccc(Br)s1	5	nt	nt	nt	nt	nt	nt
Cc1nc2c(C)cccn2c1C(=O)NN=Cc1ccccc1[N+](=O)[O-]	9	nt	nt	nt	nt	nt	nt
O=C(c1cc(O)c(O)c([N+](=O)[O-])c1)c1ccccc1F	8	29*	14	59*	68*	-16	81*
CCOCCCNC(=O)c1ccc(N2CCCC2)c(NS(=O)(=O)c2ccc(C)cc2)c1	0	3	4	52*	3	-1	3
CCN1CCN(C(=S)Nc2ccsc2C(=O)OC)CC1	6	7	4	60*	0	-1	4
